Rows were chosen to be rich in hits. Some 4.1% of all compounds tested hit in one or more screens of this group.
KCNQ1 pot: potentiators or activators of KCNQ1 channel, primary screen, cell-based, thallium flux, high-throughput; Potassium voltage-gated channel subfamily KQT member 1 (Homo sapiens), P51787; CHO-K1 KCNQ1, thallium flux FluxOR fluorescence; hits give high values; B-score at 10 µM; hit rate 0.35% among 310,000;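 active means fluorescence ratio B-score, a plate-corrected score, at least three library SD, with initial intensity B-score within 5 SD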
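Medium – assay buffer, equal DMSO in all wells · Material – CHO-K1 cell line with stable KCNQ1 potassium channel expression · Signal – kinetic FluxOR thallium fluorescence, 10-s 1-Hz baseline, 110-s post-stimulus read · Compound – single concentration per compound, DMSO matched to controls · Schedule – 37 °C overnight plating, 90-min dark dye load, 20-min compound pretreatment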
KCNQ1 inh: inhibitors of human KCNQ1 channel, primary screen, cell-based, thallium flux, high-throughput. CHO-K1 KCNQ1, FluxOR thallium flux fluorescence; hits give high values. hit rate 1.3% among 310,000. Potassium voltage-gated channel subfamily KQT member 1 (Homo sapiens), P51787. AID 2642, 2010. B-score at 10 µM;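 active means compounds whose thallium flux B-score, printed positive for inhibition, exceeds three library SD while starting fluorescence stays within three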;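 further: channel opened by potassium depolarization with thallium stimulus after 20 min compound exposure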
hERG rescue: hERG rescue from dofetilide block, primary screen, cell-based, CHO-hERG, FluxOR thallium flux, dofetilide IC70; AID 1511, 2009; activation (rescue from dofetilide block), less the hit threshold, % at 10 µM; Voltage-gated inwardly rectifying potassium channel KCNH2 (Homo sapiens), Q12809; dofetilide IC70 present; hit rate 0.51% among 310,000;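 active means activation above the mean of controls blocked by dofetilide plus 5 SD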;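 further: thallium influx through hERG after potassium depolarization seen as dye fluorescence rise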
Cl transport mod: KCC2 cotransporter modulators, thallium flux, primary screen, cell-based, HEK293 KCC2, FluoZin-2 fluorescence, MLSMR | hit rate 2.2% among 190,000 | Solute carrier family 12 member 5 (Homo sapiens), Q9H2X9 | B-score of Tl+ flux slope (higher = more flux/activation; lower = inhibition) at 10 µM | KCC2 cells, thallium flux FluoZin-2 fluorescence;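 active means thallium flux slope and its plate-corrected score both differing from the plate sample mean at a set confidence after two filtering rounds, in either direction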;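 further: slope of fluorescence scaled to starting intensity during 10 to 20 s after thallium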
KCNK9 block: KCNK9 potassium channel inhibitors, primary screen, HEK293 cells, thallium flux | Potassium channel subfamily K member 9 (Homo sapiens), Q9NPC2 | FluxOR thallium flux fluorescence; hits give low values | B-score at 10 µM | hit rate 1.2% among 310,000 | AID 488922, 2010;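 active means ratio B-score over 3 SD below the library mean, with starting fluorescence within 5 SD of its mean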;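 further: negative B-score means less thallium flux so channel inhibition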
KCNK3 block: human KCNK3 channel inhibitors, primary screen, CHO cells, FluxOR thallium flux, B-score; Potassium channel subfamily K member 3 (Homo sapiens), O14649; FluxOR fluorescence; hits give low values; B-score at 10 µM; hit rate 0.84% among 340,000; AID 602410, 2012;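 active means B-score under library mean minus 4 SD, starting fluorescence ratio at most library mean plus 5 SD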;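 further: more negative B-score means stronger inhibition of thallium flux through KCNK3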
KCC2 secondary: KCC2 modulators in sodium-free buffer, confirmation, cell-based, HEK293 KCC2, thallium flux, secondary assay; shares compounds with Cl transport mod; FluoZin2 fluorescence; hits give high values; normalised thallium flux (F/F0 slope) at 10 µM; hit rate 15% among 3,700; AID 1713, 2009;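 active means thallium flux slope above the same plate's solvent-only control mean plus 3 SD; inconclusive means the two replicate wells disagree; inactive means no significant difference from solvent-only control wells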
KCC2 bumet counter: thallium flux persisting under bumetanide in KCC2 cells, confirmation, counter-screen for KCC2 modulator project, cell-based, HEK293 KCC2, FluoZin2, secondary assay 3; shares compounds with Cl transport mod; HEK293-KCC2 + bumetanide/ouabain; hits give high values; normalized thallium flux at 10 µM; hit rate 49% among 3,700; AID 1714, 2009;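 active means thallium entry rate above the same plate's blocked-transporter control wells by more than 3 SD; inconclusive means the two repeat wells disagree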;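 further: raw slope of fluorescence over initial fluorescence between 10 and 20 s after thallium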
KCC2 secondary2: KCC2 modulators without ouabain present, confirmation, cell-based, HEK293 KCC2, thallium flux, FluoZin2, secondary assay 2. AID 1715, 2009. thallium flux FluoZin2 fluorescence; actives lie on both sides; F/F0 rise rate, 10–20 s post-thallium. shares compounds with Cl transport mod. hit rate 23% among 3,700. normalized thallium flux at 10 µM;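 active means thallium flux slope more than 3 SD above or below the plate's solvent-only control mean, mostly below; inconclusive means the two repeat wells disagreed; inactive means no significant shift from solvent-only controls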;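 further: raw slope with 0.1% DMSO as baseline and bumetanide as block control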
HEK counter1: thallium flux modulation in parental HEK cells, confirmation, counter-screen for KCC2 modulator project, cell-based, counterscreen 1; shares compounds with Cl transport mod; HEK293 parental cells, thallium flux FluoZin2, ouabain; baseline-ratio fluorescence slope, 10–20 s after thallium; thallium flux rate (normalised fluorescence) at 10 µM; hit rate 46% among 3,700; AID 1716, 2009;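 active means thallium flux rate significantly above the same plate's solvent-only control wells, beyond their mean plus 3 SD; inconclusive means the two replicate wells gave conflicting results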
KCC2 retest ouab: KCC2 inhibitors and activators, ouabain retest, confirmation, HEK-KCC2 cells; shares compounds with Cl transport mod; HEK293-KCC2, thallium flux FluoZin2 fluorescence; bidirectional: low = inhibitor, high = activator; raw Tl+ flux slope (below DMSO = inhibition, above = activation) at 10 µM; hit rate 48% among 3,700;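 active means thallium flux slope beyond 3 SD from same-plate DMSO control mean in most replicates, usually higher, sometimes lower; inconclusive means repeat tests gave conflicting results; inactive means no significant difference from controls in most replicates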;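 further: slope of initial-normalized fluorescence between seconds 10 and 20 after thallium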
HEK293 Tl flux2: native HEK Tl+ uptake effects, second counter-screen – HEK cells, counterscreen 2, counter-screen for KCC2 modulator project, confirmation. shares compounds with Cl transport mod. AID 1718, 2009. hit rate 33% among 3,700. HEK293 parental, thallium flux FluoZin-2 fluorescence slope. thallium flux slope at 10 µM;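 active means thallium flux slope above the same plate's solvent-control mean plus 3 SD in both duplicate wells; inconclusive means duplicate wells that disagreed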;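 further: run without ouabain in cells lacking the KCC2 cotransporter; slope of fluorescence scaled to its starting value between 10 and 20 s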
* hit, by the source's call; i = inactive; ? = inconclusive; nt = no result given.

SMILES	KCNQ1 pot	KCNQ1 inh	hERG rescue	Cl transport mod	KCNK9 block	KCNK3 block	KCC2 secondary	KCC2 bumet counter	KCC2 secondary2	HEK counter1	KCC2 retest ouab	HEK293 Tl flux2
Cc1nn(-c2ccc(F)cc2)c(C)c1NS(=O)(=O)c1ccc(Cl)cc1	i	i	-3	-4.6*	i	i	0.0057	0.0049	0.022*	0.0068	?	0.01
COc1cccc(NC(=S)NN=C2CCC(C(C)(C)C)CC2)c1 (centres undefined)	i	i	-4	4.9*	i	i	0.006	0.009*	0.029	0.012*	0.02	0.011
CC1CC(C)CN(S(=O)(=O)c2ccc(C(=O)Nc3nnc(-c4cccs4)o3)cc2)C1 (centres undefined)	i	i	-8	12*	i	i	0.0056	0.032*	0.041*	0.025*	0.034*	0.024*
Cc1[nH]c2ccccc2c1/C=N/NC(=O)CNC(=O)Cc1ccccc1	i	i	-12	nt	i	i	nt	nt	nt	nt	nt	nt
Cn1c(/N=C/c2ccc3c(c2)OCO3)nc2ccccc21	i	i	-1	-3.1*	i	i	0.0075	0.0044	?	0.0073	0.017*	0.01
O=C(OCn1ncc(Cl)c(Cl)c1=O)c1cccc(C(F)(F)F)c1	i	i	-15	nt	i	i	0.0092	?	0.033	0.0059*	0.015*	0.012
OCCNc1nc(N2CCCCC2)nc2ccccc12	i	i	-5	nt	i	i	nt	nt	nt	nt	nt	nt
O=C(CSc1nc2cc(Cl)ccc2s1)Nc1cccc(S(=O)(=O)N2CCOCC2)c1	i	i	-6	3.1*	i	i	0.011	0.015*	0.036	?	0.026*	?
c1ccc(Cc2c[nH]c3ccccc23)cc1	i	i	-5	nt	i	i	nt	nt	nt	nt	nt	nt
CC(C)(C)c1ccc(NC(=O)C(=O)C2C(=O)Nc3ccccc32)cc1 (centres undefined)	i	i	5.7*	7.9*	i	i	0.0057	0.025*	?	0.018*	0.028*	0.02*
Cc1ccc(C(=O)N2CC3(C)CN(C(=O)c4ccc(C)cc4)CC(C)(C2)C3=O)cc1	i	i	-13	-1.4	i	i	nt	nt	nt	nt	nt	nt
O=C(CCCn1c(=O)oc2ccccc21)N1CCc2ccccc2C1	i	i	-5	nt	i	i	0.0082	0.0061	0.032	0.007	0.018*	0.01
Cc1[nH]c2ccccc2c1C(=O)COC(=O)CCS(=O)(=O)c1ccccc1Cl	i	i	-6	-3.1*	i	i	0.01	?	0.034	0.004	0.017*	0.012
CCCOc1ccc(C(=O)NNC(=S)NC(C)=O)cc1	i	i	-19	3.6	i	i	nt	nt	nt	nt	nt	nt
O=C(CNC(=S)NC(=O)c1ccc(Br)o1)c1ccccc1	i	i	-1	5.7*	i	i	0.014*	0.047*	0.034	0.041*	0.037*	0.016*
CCOC(=O)Cn1c(=O)oc2cc(S(=O)(=O)N3CCc4ccccc43)ccc21	i	i	-13	-3.3*	i	i	0.0092	0.006	0.031	0.0083	0.021	0.011
O=C(O)COc1c(-c2ccco2)oc2ccccc2c1=O	i	i	-7	-0.84	i	i	nt	nt	nt	nt	nt	nt
COC(=O)[C@]1(C)N[C@H](c2ccc(-c3cccc(Cl)c3)cc2)[C@@H]2C(=O)N(C)C(=O)[C@@H]21	nt	nt	nt	nt	nt	i	nt	nt	nt	nt	nt	nt
CCn1c(=O)c(C(=O)NCc2ccc(OC)cc2)c(O)c2ccccc21	i	i	-2	0.27	i	i	nt	nt	nt	nt	nt	nt
Cc1nc2ccc3nc(NC(=O)C4COc5ccccc5O4)sc3c2s1 (centres undefined)	i	i	-19	5.7*	i	i	0.0066	0.013*	0.031	0.011*	?	0.014*
COc1cccc(S(=O)(=O)NC2CCN(C#N)C2)c1 (centres undefined)	nt	nt	nt	nt	nt	i	nt	nt	nt	nt	nt	nt
COC(=O)c1cc(-c2ccc(OC)cc2)n[nH]1	i	i	1	0.82	i	i	nt	nt	nt	nt	nt	nt
Cc1ccccc1-n1c(=S)[nH]c2nc3c(cc2c1=O)CCCC3	i	i	-10	25*	i	i	0.025*	0.069*	0.045*	0.046*	0.043*	0.035*
CCOC(=O)C(=O)Nc1ccc(Oc2ccccc2)cc1	i	i	-1	-4*	i	i	0.0089	0.0059	0.032	0.0069	0.017*	0.011
COc1ccc2[nH]c(=O)c(CN(Cc3nnnn3Cc3ccco3)C3CCCCC3)cc2c1	i	i	-31	nt	i	i	nt	nt	nt	nt	nt	nt
CCOc1ccc(-c2nc(C#N)c(N3CCN(Cc4ccccc4)CC3)o2)cc1	i	i	-10	-4.3*	i	i	0.0078	0.0066	0.027	0.0071	0.023*	0.01
CC(/C=C/c1ccco1)=N\NC(=O)c1cccc(Cl)c1	i	i	-14	14*	i	i	0.005	0.039*	?	0.023*	0.037*	0.026*

Assay outcomes: PubChem BioAssay, several laboratories
